The results in this text go back to ChEMBL document CHEMBL4732114, “Design and structural optimization of novel 2H-benzo[h]chromene derivatives that target AcrB and reverse bacterial multidrug resistance” (Eur J Med Chem, 2021).

For series [1], the target named is T1, Multidrug efflux pump subunit AcrB (Escherichia coli (strain K12)) (UniProt P31224).
T1 sequence (whole entry): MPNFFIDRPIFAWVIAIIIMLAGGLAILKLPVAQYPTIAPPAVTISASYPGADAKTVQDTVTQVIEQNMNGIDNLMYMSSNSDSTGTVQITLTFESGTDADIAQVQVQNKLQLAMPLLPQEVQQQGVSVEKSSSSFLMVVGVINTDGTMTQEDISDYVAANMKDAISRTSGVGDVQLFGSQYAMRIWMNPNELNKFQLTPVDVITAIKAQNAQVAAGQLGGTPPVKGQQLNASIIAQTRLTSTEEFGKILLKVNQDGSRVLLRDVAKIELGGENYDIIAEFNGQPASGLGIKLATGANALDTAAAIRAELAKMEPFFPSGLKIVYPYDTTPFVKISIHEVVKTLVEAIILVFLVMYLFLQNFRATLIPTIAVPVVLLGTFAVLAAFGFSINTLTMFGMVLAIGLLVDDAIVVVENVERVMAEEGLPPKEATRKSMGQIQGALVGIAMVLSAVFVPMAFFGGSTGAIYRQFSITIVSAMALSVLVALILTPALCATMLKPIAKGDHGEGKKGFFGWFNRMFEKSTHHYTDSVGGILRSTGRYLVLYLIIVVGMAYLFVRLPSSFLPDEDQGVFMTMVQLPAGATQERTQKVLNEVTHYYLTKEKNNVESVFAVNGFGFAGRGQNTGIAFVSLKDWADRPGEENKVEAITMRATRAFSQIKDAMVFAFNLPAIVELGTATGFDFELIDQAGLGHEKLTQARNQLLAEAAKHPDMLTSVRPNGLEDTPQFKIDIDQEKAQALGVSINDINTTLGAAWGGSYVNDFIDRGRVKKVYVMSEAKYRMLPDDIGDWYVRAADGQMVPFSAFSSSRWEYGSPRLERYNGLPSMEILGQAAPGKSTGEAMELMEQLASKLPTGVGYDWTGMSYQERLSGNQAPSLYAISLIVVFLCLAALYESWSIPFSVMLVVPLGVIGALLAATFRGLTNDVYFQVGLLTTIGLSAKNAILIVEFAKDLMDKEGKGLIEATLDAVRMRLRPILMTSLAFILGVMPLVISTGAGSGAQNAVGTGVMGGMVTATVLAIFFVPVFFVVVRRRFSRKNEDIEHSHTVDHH
In words: Inhibition of AcrB in multidrug-resistant Escherichia coli BW25113 assessed as potentiation of erythromycin-induced antibacterial activity by measuring erythromycin MIC at 8 ug/ml by checkerboard titration method (reference value: 64 ug/ml). Conditions: dose 8.0 µg/ml; call rule not given here.

Series [2] concerns the target T1, Multidrug efflux pump subunit AcrB (Escherichia coli (strain K12)). In words: Inhibition of AcrB in multidrug-resistant Escherichia coli BW25113 assessed as potentiation of chloramphenicol-induced antibacterial activity by measuring chloramphenicol MIC at 8 ug/ml by checkerboard titration method (reference value: 8 ug/ml). Conditions: dose 8.0 µg/ml.
The target is the same in series [3]. In words: Inhibition of AcrB in multidrug-resistant Escherichia coli BW25113 assessed as potentiation of chloramphenicol-induced antibacterial activity by measuring chloramphenicol MIC at 32 ug/ml by checkerboard titration method (reference value: 8 ug/ml). Conditions: dose 32.0 µg/ml.
Series [4] shares this target. In words: Inhibition of AcrB in multidrug-resistant Escherichia coli BW25113 assessed as potentiation of chloramphenicol-induced antibacterial activity by measuring chloramphenicol MIC at 128 ug/ml by checkerboard titration method (reference value: 8 ug/ml). Conditions: dose 128.0 µg/ml.
Series [5] has the same target. In words: Inhibition of AcrB in multidrug-resistant Escherichia coli BW25113 assessed as potentiation of erythromycin-induced antibacterial activity by measuring erythromycin MIC at 32 ug/ml by checkerboard titration method (reference value: 64 ug/ml). Conditions: dose 32.0 µg/ml.
Series [6] has the same target. Put plainly: Inhibition of AcrB in multidrug-resistant Escherichia coli BW25113 assessed as potentiation of tetraphenylphosphonium-induced antibacterial activity by measuring tetraphenylphosphonium MIC at 8 ug/ml by checkerboard titration method (reference value: 1024 ug/ml). Conditions: dose 8.0 µg/ml.
Series [7] shares this target. In words: Inhibition of AcrB in multidrug-resistant Escherichia coli BW25113 assessed as potentiation of tetraphenylphosphonium-induced antibacterial activity by measuring tetraphenylphosphonium MIC at 32 ug/ml by checkerboard titration method (reference value: 1024 ug/ml). Conditions: dose 32.0 µg/ml.
Series [8] shares this target. Put plainly: Inhibition of AcrB in multidrug-resistant Escherichia coli BW25113 assessed as potentiation of tetraphenylphosphonium-induced antibacterial activity by measuring tetraphenylphosphonium MIC at 64 ug/ml by checkerboard titration method (reference value: 1024 ug/ml). Conditions: dose 64.0 µg/ml.
Series [9] shares this target. Put plainly: Inhibition of AcrB in multidrug-resistant Escherichia coli BW25113 assessed as potentiation of tetraphenylphosphonium-induced antibacterial activity by measuring tetraphenylphosphonium MIC at 128 ug/ml by checkerboard titration method (reference value: 1024 ug/ml). Conditions: dose 128.0 µg/ml.
For series [10] the target is unchanged. Put plainly: Inhibition of AcrB in multidrug-resistant Escherichia coli BW25113 assessed as potentiation of levofloxacin-induced antibacterial activity by measuring levofloxacin MIC at 8 ug/ml by checkerboard titration method (reference value: 0.06 ug/ml). Conditions: dose 8.0 µg/ml.
Series [11] shares this target. Put plainly: Inhibition of AcrB in multidrug-resistant Escherichia coli BW25113 assessed as potentiation of levofloxacin-induced antibacterial activity by measuring levofloxacin MIC at 32 ug/ml by checkerboard titration method (reference value: 0.06 ug/ml). Conditions: dose 32.0 µg/ml.
Series [12] has the same target. Put plainly: Inhibition of AcrB in multidrug-resistant Escherichia coli BW25113 assessed as potentiation of levofloxacin-induced antibacterial activity by measuring levofloxacin MIC at 128 ug/ml by checkerboard titration method (reference value: 0.06 ug/ml). Conditions: dose 128.0 µg/ml.
For series [13], the system named is Cell membrane. Put plainly: Induction of outer membrane permeabilization in wild type Escherichia coli BW25113 assessed as increase in nitrocefin hydrolysis at 128 ug/ml in presence of CCCP by spectroscopic analysis. Conditions: dose 128 µg/ml. Summed up: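 Intact E. coli were treated with 10 μM CCCP to block nitrocefin efflux, then given compound, nothing, or polymyxin B as permeabilizer control. Nitrocefin was added, and hydrolysis by periplasmic β-lactamase was followed as the rise in absorbance at 490 nm. Duplicate experiments were run on different days.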

Series [14] has as its system Cell membrane. Put plainly: Induction of inner membrane permeabilization in wild type Escherichia coli BW25113 assessed as perturbation of proton motive force at 128 ug/ml measured after 10 mins in presence of CCCP and glucose by Di0C2(3) probe based fluorescence assay. Conditions: escherichia coli bw25113, 10 min, dose 128 µg/ml. The gist of the method:
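Cell suspensions were left untreated or exposed to 8-128 µg/mL compound for 10 min. DiOC₂(3) was then added and fluorescence followed to a plateau. Cells were re-energized with 0.5% glucose, and the rise in fluorescence was read as membrane-potential build-up. CCCP was added last to dissipate the potential.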

For series [15], the target named is T1, Multidrug efflux pump subunit AcrB (Escherichia coli (strain K12)). Conditions: Escherichia coli BW25113; dose 16.0 µg/ml.
The target is the same in series [16]. Conditions: Escherichia coli BW25113; dose 32.0 µg/ml.

Molecules are shown by their SMILES. Values after ≈ are worked out from the molar mass of the structure shown.

Regarding `C=CC(=O)Nc1ccc(COc2cccc3c4c(c(C(=O)N5CCOCC5)cc23)CCC(C)(C)O4)cc1`, the MIC in [1] amounted to 16 µg/mL; in [2], 4 µg/mL; in [3], 4 µg/mL; in series [4], 2 µg/mL; in series [5], 16 µg/mL; in series [6], 512 µg/mL. For the same molecule, the MIC in [7] worked out at 256 µg/mL; in series [8] it was 128 µg/mL; in series [9], 64 µg/mL; in series [10], 0.06 µg/mL; in series [11], 0.06 µg/mL; in series [12] it was 0.01 µg/mL. Besides, the MIC in series [15] and in series [16] was 16 µg/mL (≈ 32 µM) throughout. Also, the Activity entry in the series on Cell membrane [13] and in the series on Cell membrane [14] was “Not Active” each time.

Take `CC1(C)CCc2c(Cn3cnnn3)cc3c(OCc4ccc([N+](=O)[O-])cc4)cccc3c2O1`: the MIC is 64 µg/mL in [1]; 8 µg/mL in [2]; 8 µg/mL in series [3]; 8 µg/mL in series [4]; 64 µg/mL in series [5]; 1020 µg/mL in series [6]. For the same molecule, the MIC in [7] turned out to be 1020 µg/mL; in [8] it was 1020 µg/mL; in [9], 512 µg/mL; in [10], 0.06 µg/mL; in series [11], 0.06 µg/mL; in series [12] it was 0.06 µg/mL. Further, the MIC in series [15] and in [16] was 16 µg/mL (≈ 35.9 µM) in each case. Besides, the Activity entry in the series on Cell membrane [13] and in the series with Cell membrane [14] was “Not Active” each time.

Consider `CC1(C)CCc2c(-c3nnco3)cc3c(OCc4ccc(C#N)cc4)cccc3c2O1`, for which the MIC is 64 µg/mL in [1]; 8 µg/mL in series [2]; 4 µg/mL in series [3]; 2 µg/mL in [4]; 64 µg/mL in series [5]; 1020 µg/mL in series [6]. Besides, the MIC in [7] was 1020 µg/mL; in series [8], 512 µg/mL; in series [9], 512 µg/mL; in series [10], 0.06 µg/mL; in series [11] it was 0.06 µg/mL; in [12], 0.06 µg/mL. For the same molecule, the MIC in series [15] and in [16] was 16 µg/mL (≈ 38.9 µM) in each case. Moreover, the Activity entry in the series with Cell membrane [13] and with Cell membrane [14] was “Not Active” each time.

In the case of `Cc1ccc(COc2cccc3c4c(c(-c5nnco5)cc23)CCC(C)(C)O4)cc1`, the MIC in series [1] was found to be 32 µg/mL; in series [2] it was 8 µg/mL; in [3] it was 8 µg/mL; in series [4], 2 µg/mL; in series [5] it was 32 µg/mL; in series [6], 512 µg/mL. Besides, the MIC in [7] came to 512 µg/mL; in [8], 512 µg/mL; in series [9], 64 µg/mL; in series [10], 0.03 µg/mL; in series [11] it was 0.03 µg/mL; in [12] it was 0.01 µg/mL. Moreover, the MIC in [15] and in series [16] was 16 µg/mL (≈ 40 µM) each time. The Activity entry in the series on Cell membrane [13] and in the series on Cell membrane [14] was “Not Active” each time.

Turning to `COc1cccc(COc2cccc3c4c(c(-c5nnco5)cc23)CCC(C)(C)O4)c1`, the MIC in series [1] turned out to be 64 µg/mL; in series [2], 8 µg/mL; in [3], 8 µg/mL; in [4], 8 µg/mL; in [5], 64 µg/mL; in series [6], 1020 µg/mL. Moreover, the MIC in [7] was found to be 1020 µg/mL; in series [8], 512 µg/mL; in series [9], 512 µg/mL; in [10], 0.06 µg/mL; in series [11], 0.06 µg/mL; in series [12], 0.06 µg/mL. Besides, the MIC in [15] and in series [16] was 16 µg/mL (≈ 38.4 µM) throughout. The Activity entry in the series on Cell membrane [13] and in the series on Cell membrane [14] was “Not Active” each time.
